Assay results from ChEMBL document CHEMBL1151755, “Crystal structure of the peroxisome proliferator-activated receptor gamma (PPARgamma) ligand binding domain complexed with a novel partial agonist: a new region of the hydrophobic pocket could be exploited for drug design” (J Med Chem, 2008).
Activity calls are given as the source filed them. The rule behind the calls is not given here.

Experiments:
[1] = molecular target: T1, Peroxisome proliferator-activated receptor alpha (Mus musculus) (UniProt P23204); assay: (§1) Agonist activity at mouse PPARalpha ligand binding domain expressed in human Hep G2 cells co-transfected with Gal4-DBD by luciferase reporter gene assay; assay type: cell-based; conditions: HepG2
T1 sequence (whole entry): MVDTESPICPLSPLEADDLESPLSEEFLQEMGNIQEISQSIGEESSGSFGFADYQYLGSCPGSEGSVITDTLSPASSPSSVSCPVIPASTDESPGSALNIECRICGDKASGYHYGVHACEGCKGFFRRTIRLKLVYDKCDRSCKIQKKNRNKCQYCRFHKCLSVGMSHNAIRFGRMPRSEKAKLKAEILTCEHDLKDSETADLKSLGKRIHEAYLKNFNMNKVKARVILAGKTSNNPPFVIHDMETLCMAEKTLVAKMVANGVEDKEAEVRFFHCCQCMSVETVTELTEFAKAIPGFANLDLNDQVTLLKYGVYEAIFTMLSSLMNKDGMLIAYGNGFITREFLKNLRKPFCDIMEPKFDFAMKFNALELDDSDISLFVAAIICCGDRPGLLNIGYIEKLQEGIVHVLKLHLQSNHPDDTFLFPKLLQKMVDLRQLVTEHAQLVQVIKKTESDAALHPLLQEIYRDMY

[2] = molecular target: T2, Oxysterols receptor LXR-alpha (Homo sapiens) (UniProt Q13133); assay: Increase in transcriptional activity of LXRalpha ligand binding domain expressed in human Hep G2 cells co-transfected with Gal4-DBD by luciferase reporter gene assay; assay type: cell-based; conditions: HepG2
T2 sequence (whole entry): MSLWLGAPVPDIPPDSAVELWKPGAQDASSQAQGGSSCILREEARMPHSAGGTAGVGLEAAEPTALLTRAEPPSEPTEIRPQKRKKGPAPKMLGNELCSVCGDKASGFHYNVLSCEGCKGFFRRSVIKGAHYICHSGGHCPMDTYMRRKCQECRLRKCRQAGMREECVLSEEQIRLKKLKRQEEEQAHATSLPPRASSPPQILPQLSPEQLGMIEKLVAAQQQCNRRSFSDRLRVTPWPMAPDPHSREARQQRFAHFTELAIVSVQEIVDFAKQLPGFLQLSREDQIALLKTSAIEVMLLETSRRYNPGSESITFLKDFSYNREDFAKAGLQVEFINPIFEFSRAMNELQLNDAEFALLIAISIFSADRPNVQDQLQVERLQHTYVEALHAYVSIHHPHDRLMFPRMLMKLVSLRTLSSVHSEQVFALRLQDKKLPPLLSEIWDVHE
In short: (§2)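 HepG2 cells transfected for 4 h by calcium phosphate coprecipitation with 100 ng pGal4UAS-luciferase, 50 ng Gal4-LBD receptor vector and 300 ng CMV-β-galactosidase plasmid for normalization. Cells were washed in PBS, then refed with serum-free DMEM/F-12 containing penicillin/streptomycin and compound or 0.1% ethanol vehicle for 20 h. Luciferase read-out was normalized to β-galactosidase. Experiments were repeated at least three times.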

HepG2 = assay: Increase in transcriptional activity of ROR ligand binding domain expressed in human Hep G2 cells co-transfected with Gal4-DBD by luciferase reporter gene assay; assay type: cell-based; in short: as §2
[3] = molecular target: T3, Peroxisome proliferator-activated receptor alpha (Mus musculus, UniProt P23204); assay: as §1; assay type: cell-based, HepG2
T3 sequence (P23204 whole entry): T1 sequence (whole entry)

SMILES | Activity [1] | Activity [2] | Activity (HepG2) | EC50 [3] [nM]
O=C(O)[C@@H](Cc1ccccc1)Oc1ccc(-c2ccccc2)cc1 | inactive | – | – | –
O=C(O)[C@H](Cc1ccccc1)Oc1ccc(-c2ccccc2)cc1 | – | inactive | inactive | 260
